The structures appear in SMILES notation.

For assay [1], the system named is HepG2. In words: Antiproliferative activity against human HepG2 cells after 48 hrs by SRB assay. In kind it is functional, cell-based. The note with it: HepG2, 48 h. In short, it runs like this:
(§1)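 SRB assay on cells in RPMI-1640 with 2 mM glutamine, 10% FBS and penicillin/streptomycin at 37 °C and 5% CO2. Seeded at 5000 cells/well and grown 24 h, then compounds added in triplicate (DMSO 0.5% final) for 48 h. Fixed with TCA at 4 °C for 1 h, stained with SRB, dye dissolved in 10 mM Tris pH 10.4, OD read at 515 nm. IC50 from nonlinear dose-response fit; experiments run at least twice.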

The nature of assay [2]: Inhibition of TNFalpha-induced NF-kappaB translocation in human A549 cells incubated at 37 degC for 30 mins by high content analysis based immunofluorescence assay. Type of assay: cell-based. Particulars: A549, 0.5 h. The method in brief: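 A549 cells at 2000/well grown 24 h, then compound added in duplicate (DMSO 0.5% final) for 30 min at 37 °C. Stimulated with TNFα at 10 ng/mL final for 30 min, then fixed with 4% paraformaldehyde and permeabilized with Triton X-100. Stained with anti-p65 and DyLight 488 secondary plus Hoechst, imaged on ArrayScan. Nuclear minus cytoplasmic intensity, background-subtracted, given as % of TNFα-only control. IC50 from this; repeated at least twice.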

Assay [3] has as its system A549. In words: Antiproliferative activity against human A549 cells after 48 hrs by SRB assay. Type of assay: functional, cell-based. The note with it: A549, 48 h. In short, it runs like this:
as §1

For assay [4], the system named is SW480. In words: Antiproliferative activity against human SW480 cells after 48 hrs by SRB assay. In kind it is functional, cell-based. Particulars: SW480, 48 h. In short, it runs like this:
as §1

Assay [5] deals with MCF7. In words: Antiproliferative activity against human MCF7 cells after 48 hrs by SRB assay. The note with it: MCF7, 48 h. Type of assay: functional, cell-based. The method in brief:
as §1

The nature of assay [6]: Antiproliferative activity against human CNE2 cells after 48 hrs by SRB assay. In kind it is functional, cell-based. Particulars: CNE-2, 48 h. In short, it runs like this: as §1

Consider `COc1cc(OC)c(C=C(C(=O)/C=C/c2cccc(OC)c2OC)C(=O)/C=C/c2cccc(OC)c2OC)c(OC)c1`, for which the IC50 in assay [1] is 300 nM; in assay [2] it was over 50 µM; in assay [3], 630 nM; in assay [4], 840 nM; in assay [5] it was 720 nM; in assay [6], 630 nM.
Consider `COc1ccc(OC)c(/C=C/C(=O)C(=Cc2ccc(OC)c(OC)c2)C(=O)/C=C/c2cc(OC)ccc2OC)c1`, for which the IC50 in assay [1] was 260 nM; in assay [2], 14.4 µM; in assay [3], 400 nM; in assay [4], 560 nM; in assay [5], 850 nM; in assay [6], 550 nM.
Turning to `COc1cccc(/C=C/C(=O)C(=Cc2ccc(O)c(F)c2)C(=O)/C=C/c2cccc(OC)c2OC)c1OC`, the half-maximal inhibitory concentration (IC50) came out at 220 nM in assay [1]; 5.25 µM in assay [2]; 200 nM in assay [3]; 330 nM in assay [4]; 300 nM in assay [5]; 260 nM in assay [6].
On to `COc1cccc(/C=C/C(=O)C(=Cc2cc(OC)c(OC)c(OC)c2)C(=O)/C=C/c2cccc(OC)c2OC)c1OC`, for which the 50% inhibitory concentration (IC50) worked out at 220 nM in assay [1]; 1.32 µM in assay [2]; 230 nM in assay [3]; 650 nM in assay [4]; 840 nM in assay [5]; 400 nM in assay [6].
Take `COc1ccc(/C=C/C(=O)C(=Cc2ccc(O)c(F)c2)C(=O)/C=C/c2ccc(OC)cc2OC)c(OC)c1`: the IC50 in assay [1] is 1760 nM; in assay [2] it was 23 µM; in assay [3], 2070 nM; in assay [4] it was 3350 nM; in assay [5], 5450 nM; in assay [6], 2830 nM.
As for `COc1ccc(C=C(C(=O)/C=C/c2cccc(OC)c2OC)C(=O)/C=C/c2cccc(OC)c2OC)cc1OC`, the IC50 in assay [1] was 200 nM; in assay [2] it was 1.67 µM; in assay [3], 170 nM; in assay [4], 410 nM; in assay [5] it was 560 nM; in assay [6] it was 280 nM.
In the case of `COc1ccc(/C=C/C(=O)C(=Cc2cc(OC)c(O)c(OC)c2)C(=O)/C=C/c2ccc(OC)cc2OC)c(OC)c1`, the IC50 in assay [1] is 320 nM; in assay [2] it was 3.93 µM; in assay [3], 300 nM; in assay [4], 850 nM; in assay [5], 970 nM; in assay [6], 850 nM.
With `COc1cc(C=C(C(=O)/C=C/c2cccc(OC)c2OC)C(=O)/C=C/c2cccc(OC)c2OC)cc(OC)c1O`, the IC50 in assay [1] was found to be 210 nM; in assay [2], 2.62 µM; in assay [3] it was 240 nM; in assay [4], 420 nM; in assay [5], 460 nM; in assay [6], 300 nM.
Take `COc1cc(C=C(C(=O)/C=C/c2cccc(OC)c2OC)C(=O)/C=C/c2cccc(OC)c2OC)cc(Br)c1O`: the IC50 in assay [1] is 240 nM; in assay [2], 5.53 µM; in assay [3] it was 200 nM; in assay [4], 260 nM; in assay [5], 360 nM; in assay [6], 220 nM.
As for `COc1ccc(OC)c(/C=C/C(=O)/C=C(O)/C=C/c2cc(OC)ccc2OC)c1`, the half-maximal inhibitory concentration (IC50) in assay [1] is 5560 nM; in assay [2], over 50 µM; in assay [3], 16300 nM; in assay [4], 15600 nM; in assay [5], over 50000 nM; in assay [6] it was 14700 nM.
As to `COc1ccc(C=C(C(=O)/C=C/c2cccc(OC)c2OC)C(=O)/C=C/c2cccc(OC)c2OC)cc1O`, the IC50 in assay [1] was 270 nM; in assay [2], 1.26 µM; in assay [3] it was 270 nM; in assay [4] it was 320 nM; in assay [5], 310 nM; in assay [6], 220 nM.
Regarding `COc1cccc(/C=C/C(=O)C(=Cc2ccc(OC)c(OC)c2OC)C(=O)/C=C/c2cccc(OC)c2OC)c1OC`, the IC50 was found to be 240 nM in assay [1]; 1.63 µM in assay [2]; 260 nM in assay [3]; 560 nM in assay [4]; 380 nM in assay [5]; 410 nM in assay [6].
As to `COc1cc(OC)c(/C=C/C(=O)C(=Cc2cc(OC)c(O)c(OC)c2)C(=O)/C=C/c2c(OC)cc(OC)cc2OC)c(OC)c1`, the IC50 is 510 nM in assay [1]; over 50 µM in assay [2]; 340 nM in assay [3]; 980 nM in assay [4]; 1030 nM in assay [5]; 680 nM in assay [6].
With `COc1ccc(/C=C/C(=O)/C=C(O)/C=C/c2ccc(OC)cc2OC)c(OC)c1`, the half-inhibitory concentration (IC50) in assay [1] is 10400 nM; in assay [2] it was over 50 µM; in assay [3], 44700 nM; in assay [4], over 50000 nM; in assay [5] it was over 50000 nM; in assay [6], over 50000 nM.
`COc1cc(/C=C/C(=O)CC(=O)/C=C/c2ccc(O)c(OC)c2)ccc1O` [CURCUMIN]: the 50% inhibitory concentration (IC50) in assay [1] was 20700 nM; in assay [2], 21.4 µM; in assay [3] it was 11600 nM; in assay [4], 10200 nM; in assay [5] it was 15700 nM; in assay [6], 5760 nM.
For the molecule `COc1cc(OC)c(/C=C/C(=O)C(=Cc2ccc(O)c(F)c2)C(=O)/C=C/c2c(OC)cc(OC)cc2OC)c(OC)c1`, the 50% inhibitory concentration (IC50) was 810 nM in assay [1]; over 50 µM in assay [2]; 1060 nM in assay [3]; 1950 nM in assay [4]; 3180 nM in assay [5]; 1580 nM in assay [6].
`COc1ccc(/C=C/C(=O)C(=Cc2cc(Br)c(O)c(OC)c2)C(=O)/C=C/c2ccc(OC)cc2OC)c(OC)c1`: the half-inhibitory concentration (IC50) is 1190 nM in assay [1]; over 50 µM in assay [2]; 1090 nM in assay [3]; 1480 nM in assay [4]; 2600 nM in assay [5]; 1780 nM in assay [6].
For the molecule `COc1ccc(/C=C/C(=O)C(=Cc2ccc(O)c(OC)c2)C(=O)/C=C/c2ccc(OC)cc2OC)c(OC)c1`, the IC50 in assay [1] worked out at 510 nM; in assay [2], 10.4 µM; in assay [3], 590 nM; in assay [4], 1520 nM; in assay [5], 2140 nM; in assay [6] it was 970 nM.
Consider `COc1cccc(/C=C/C(=O)C(=Cc2ccc(F)cc2)C(=O)/C=C/c2cccc(OC)c2OC)c1OC`, for which the IC50 in assay [1] was 580 nM; in assay [2], 1.72 µM; in assay [3], 340 nM; in assay [4], 1040 nM; in assay [5], 1830 nM; in assay [6] it was 610 nM.
As to `COc1cc(OC)c(/C=C/C(=O)C(=Cc2cc(Br)c(O)c(OC)c2)C(=O)/C=C/c2c(OC)cc(OC)cc2OC)c(OC)c1`, the IC50 in assay [1] is 660 nM; in assay [2], over 50 µM; in assay [3], 730 nM; in assay [4], 1450 nM; in assay [5] it was 1460 nM; in assay [6] it was 1320 nM.
Turning to `COc1cc(OC)c(/C=C/C(=O)C(=Cc2ccc(O)c(OC)c2)C(=O)/C=C/c2c(OC)cc(OC)cc2OC)c(OC)c1`, the IC50 in assay [1] is 670 nM; in assay [2] it was over 50 µM; in assay [3] it was 580 nM; in assay [4], 1490 nM; in assay [5], 1880 nM; in assay [6], 1350 nM.
Consider `COc1cc(OC)c(/C=C/C(=O)/C=C(O)/C=C/c2c(OC)cc(OC)cc2OC)c(OC)c1`, for which the IC50 in assay [1] was 16500 nM; in assay [2] it was over 50 µM; in assay [3] it was over 50000 nM; in assay [4], over 50000 nM; in assay [5], over 50000 nM; in assay [6], over 50000 nM.
As to `COc1ccc(OC)c(/C=C/C(=O)C(=Cc2ccc(O)c(OC)c2)C(=O)/C=C/c2cc(OC)ccc2OC)c1`, the IC50 in assay [1] is 340 nM; in assay [2] it was 2.65 µM; in assay [3], 190 nM; in assay [4], 410 nM; in assay [5] it was 400 nM; in assay [6], 340 nM.
Take `COc1ccc(OC)c(/C=C/C(=O)C(=Cc2ccc(O)c(F)c2)C(=O)/C=C/c2cc(OC)ccc2OC)c1`: the IC50 in assay [1] came out at 220 nM; in assay [2] it was 3.01 µM; in assay [3] it was 220 nM; in assay [4], 510 nM; in assay [5], 460 nM; in assay [6] it was 380 nM.
Take `COc1cccc(C=C(C(=O)/C=C/c2cccc(OC)c2OC)C(=O)/C=C/c2cccc(OC)c2OC)c1OC`: the half-inhibitory concentration (IC50) in assay [1] was 230 nM; in assay [2] it was 2.39 µM; in assay [3], 320 nM; in assay [4], 590 nM; in assay [5], 520 nM; in assay [6], 400 nM.
As for `COc1ccc(OC)c(/C=C/C(=O)C(=Cc2ccc(OC)c(O)c2)C(=O)/C=C/c2cc(OC)ccc2OC)c1`, the IC50 in assay [1] was found to be 470 nM; in assay [2], 1.78 µM; in assay [3] it was 390 nM; in assay [4], 1120 nM; in assay [5], 990 nM; in assay [6] it was 730 nM.
With `COc1ccc(OC)c(/C=C/C(=O)C(=Cc2cc(OC)c(O)c(OC)c2)C(=O)/C=C/c2cc(OC)ccc2OC)c1`, the IC50 in assay [1] is 210 nM; in assay [2] it was 0.95 µM; in assay [3], 190 nM; in assay [4], 500 nM; in assay [5], 430 nM; in assay [6] it was 450 nM.
`COc1cccc(/C=C/C(=O)/C=C(O)/C=C/c2cccc(OC)c2OC)c1OC`: the IC50 in assay [1] was 12900 nM; in assay [2], over 50 µM; in assay [3], 11500 nM; in assay [4] it was 12000 nM; in assay [5], over 50000 nM; in assay [6], 12800 nM.

The values above are taken from ChEMBL document CHEMBL2062524, “Synthesis, cytotoxicity of new 4-arylidene curcumin analogues and their multi-functions in inhibition of both NF-κB and Akt signalling” (Eur J Med Chem, 2012).
